Measurements published in ChEMBL document CHEMBL4028855, “New Mandelalides Expand a Macrolide Series of Mitochondrial Inhibitors” (J Med Chem, 2017).
The source made the active and inactive calls. The calls are words filed in the database; no cut-off is given here.

Assays:
[1] = tested on: HeLa; assay: Cytotoxicity against human HeLa cells assessed as reduction in cell viability measured after 48 hrs by MTT assay
[2] = organism: Homo sapiens; assay: Inhibition of mitochondrial ATP synthase activity in human NCI-H292 cells assessed as decrease in oxygen consumption rate at 1 uM at 135 mins after FCCP treatment at 87 mins by real-time metabolic flux analysis; assay type: cell-based
[3] = organism: Homo sapiens; assay: Inhibition of mitochondrial ATP synthase activity in human NCI-H292 cells assessed as decrease in oxygen consumption rate at 1 uM at 87 mins followed by addition of rotenon /Antimycin A at 135 mins measured by real-time metabolic flux analysis; assay type: cell-based
[4] = organism: Homo sapiens; assay: Inhibition of mitochondrial ATP synthase activity in human NCI-H292 cells assessed as decrease in basal oxygen consumption rate at 1 uM at 32 mins followed by addition of FCCP at 87 mins and rotenon /Antimycin A at 135 mins by real-time metabolic flux analysis; assay type: cell-based
[5] = tested on: NCI-H460; assay: Cytotoxicity against human NCI-H460 cells assessed as reduction in cell viability measured after 48 hrs by MTT assay; assay type: functional, cell-based; settings: NCI-H460, 48 h
Method in brief: (§1)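 Cells grown at 37 °C, 5% CO2 and seeded 16−18 h before treatment. Exposed to increasing concentrations or vehicle (0.1% DMSO) for 48 h. Viability read by MTT, with vehicle-treated cells set as 100%. Mean ± SE, n = 3 wells, at least three independent comparisons. EC50 obtained by nonlinear regression fit to a logistic equation.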

[6] = organism: Homo sapiens; assay: Inhibition of mitochondrial ATP synthase activity in human NCI-H292 cells assessed as decrease in oxygen consumption rate at 1 uM at 32 mins followed by addition of 1 uM FCCP at 87 mins and 0.5 uM rotenon /Antimycin A at 135 mins measured by real-time metabolic flux analysis; assay type: cell-based
[7] = tested on: HeLa; assay: Cytotoxicity against human HeLa cells assessed as reduction in cell viability up to 1000 nM measured after 48 hrs by MTT assay; assay type: functional, cell-based; method in brief: as §1
[8] = tested on: HeLa; assay: Cytotoxicity against human HeLa cells assessed as reduction in cell viability at 0.03 to 300 nM after 72 hrs in presence of 2-deoyxglucose by MTT assay; assay type: functional, cell-based
[9] = tested on: HeLa; assay: Cytotoxicity against human HeLa cells at 2000 cells per well assessed as decrease in cell viability at 100 to 1000 nM after 48 hrs by MTT assay relative to control; assay type: functional
[10] = tested on: HeLa; assay: Induction of apoptosis in human HeLa cells assessed as caspase-3/7 activation at 1 to 300 nM incubated for 24 hrs measured by luminescence-based Caspase-Glo assay
[11] = (§2) Inhibition of bovine heart mitochondrial ATP synthase activity assessed as decrease in ATP-dependent NADH oxidation measured every 30 secs for 30 mins by colorimetric assay relative to control; set-up: species or system Bos taurus
[12] = organism: Bos taurus; assay: as §2
[13] = Safety index, ratio of compound EC50 to Oligomycin A EC50 for cytotoxicity against HEK293T cells; assay type: cell-based, HEK-293T; settings: human, read-out: Ratio EC50
Method in brief: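 HEK 293T cells were grown in DMEM with 10% FBS, 2 mM L-glutamine and 1% penicillin/streptomycin at 37 °C and 5% CO2. They were seeded at two starting densities 16−18 h before treatment with increasing concentrations of test compound or oligomycin A (final DMSO ≤0.1%). Viability was read by MTT relative to vehicle (100%), with EC50s fit by nonlinear logistic regression and compared as a ratio.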

[14] = tested on: NCI-H460; assay: Cytotoxicity against human NCI-H460 cells assessed as reduction in cell viability measured after 72 hrs by MTT assay; settings: NCI-H460, 72 h
[15] = tested on: HeLa; assay: Cytotoxicity against human HeLa cells at 10000 cells per well assessed as cell viability at 100 to 1000 nM after 48 hrs by MTT assay relative to control; assay type: functional
[16] = tested on: HEK-293T; assay: Cytotoxicity against HEK293T cells assessed as decrease in cell viability measured after 48 hrs by MTT assay; assay type: cell-based; settings: human; method in brief: as §1
[17] = tested on: HeLa; assay: Cytotoxicity against human HeLa cells at 6000 cells per well assessed as cell viability at 100 to 1000 nM after 48 hrs by MTT assay relative to control; assay type: functional
[18] = organism: Bos taurus; assay: Inhibition of bovine heart mitochondrial ATP synthase activity assessed as decrease in ATP-dependent NADH oxidation at 12.5 uM measured every 30 secs for 30 mins by colorimetric assay relative to control
[19] = tested on: HeLa; assay: Cytotoxicity against human HeLa cells at 6000 cells per well assessed as decrease in cell viability up to 1 uM after 48 hrs by MTT assay; assay type: functional, cell-based
[20] = tested on: HeLa; assay: Cytotoxicity against human HeLa cells assessed as reduction in cell viability at […] after 72 hrs by MTT assay; assay type: functional, cell-based
[21] = tested on: HeLa; assay: Cytotoxicity against human HeLa cells at 10000 cells per well assessed as decrease in cell viability up to 1 uM after 48 hrs by MTT assay; assay type: functional, cell-based
[22] = tested on: HeLa; assay: Cytotoxicity against human HeLa cells at 2000 cells per well assessed as decrease in cell viability at 0.25 to 1 uM after 48 hrs by MTT assay relative to control; assay type: functional
[23] = organism: Bos taurus; assay: Inhibition of bovine heart mitochondrial ATP synthase activity assessed as decrease in ATP-dependent NADH oxidation at 1 uM measured every 30 secs for 30 mins by colorimetric assay relative to control

CCCC(=O)O[C@H]1C[C@H]2C[C@@H](O[C@@H]3O[C@@H](C)[C@@H](O)[C@@H](O)[C@H]3OC)C[C@@H](C[C@@H](C)/C=C/C=C\C[C@@H]3O[C@@H](C[C@@H]3C)[C@@H](O)C[C@H]3C[C@@]1(O)C(=O)O3)O2
EC50 [1]: 16 nM
inhibition [2]: Active
inhibition [3]: Active
inhibition [4]: Active
EC50 [5]: 44 nM
inhibition [6]: Active

CCCC(=O)O[C@H]1[C@@H](OC)[C@H](O[C@@H]2C[C@@H]3C[C@H](O)[C@]4(O)C(=O)O[C@@H](C[C@H](O)[C@@H]5C[C@H](C)[C@H](C/C=C\C=C\[C@H](C)C[C@H](C2)O3)O5)[C@H]4O)O[C@@H](C)[C@H]1OC(=O)CCC
EC50 [1]: 1900 nM
EC50 [5]: 2000 nM

CCCC(=O)O[C@H]1C[C@H]2C[C@@H](O)C[C@@H](C[C@@H](C)/C=C/C=C\C[C@@H]3O[C@@H](C[C@@H]3C)[C@@H](O)C[C@@H]3OC(=O)[C@]1(O)[C@@H]3OC(=O)CCC)O2
EC50 [1]: 660 nM
EC50 [5]: 1700 nM

CCCC(=O)O[C@H]1[C@@H](OC)[C@H](O[C@@H]2C[C@@H]3C[C@H](OC(C)=O)[C@@]4(O)C[C@H](C[C@H](OC(C)=O)[C@@H]5C[C@H](C)[C@H](C/C=C\C=C\[C@H](C)C[C@H](C2)O3)O5)OC4=O)O[C@@H](C)[C@H]1OC(=O)CCC
EC50 [1]: > 3000 nM
EC50 [5]: 2400 nM

COC(=O)/C=C/C[C@H]1C[C@@H](O[C@@H]2O[C@@H](C)[C@H](O)[C@@H](O)[C@H]2OC)C[C@@H](C[C@@H](C)/C=C/C=C\C[C@@H]2O[C@H]([C@@H](O)C[C@H](O)CO)C[C@@H]2C)O1
Activity [7]: inactive

CCCC(=O)OC1C(=O)C(OC)C(O[C@@H]2C[C@@H]3C[C@H](OC(=O)CCC)[C@]4(O)C(=O)O[C@@H](C[C@H](O)[C@@H]5C[C@H](C)[C@H](C/C=C\C=C\[C@H](C)C[C@H](C2)O3)O5)[C@H]4O)OC1C (some centres undefined)
EC50 [1]: 50 nM
EC50 [5]: 270 nM

CCCC(=O)O[C@H]1[C@@H](OC)[C@H](O[C@@H]2C[C@@H]3C[C@H](OC(=O)CCC)[C@@]4(O)C[C@H](C[C@H](O)[C@@H]5C[C@H](C)[C@H](C/C=C\C=C\[C@H](C)C[C@H](C2)O3)O5)OC4=O)O[C@@H](C)[C@H]1OC(=O)CCC
EC50 [1]: 2000 nM
EC50 [5]: 910 nM

CO[C@H]1[C@H](O[C@@H]2C[C@@H]3C/C=C/C(=O)O[C@H](CO)C[C@H](O)[C@@H]4C[C@H](C)[C@H](C/C=C\C=C\[C@H](C)C[C@H](C2)O3)O4)O[C@@H](C)[C@H](O)[C@H]1O
Activity [8]: Active
EC50 [1]: 9.9 nM
Activity [9]: 25%
Activity [10]: Active
IC50 [11]: 2.2 nM
inhibition [12]: Dose-dependent effect
selectivity ratio [13]: 13 to 30
inhibition [4]: Active
EC50 [14]: 11 nM
Activity [15]: 85%
Activity [16]: Dose-dependent effect
Activity [17]: 85%

CCCC(=O)O[C@H]1[C@@H](OC)[C@H](O[C@@H]2C[C@@H]3C[C@H](OC(=O)CCC)[C@@]4(O)C[C@H](C[C@H](OC(C)=O)[C@@H]5C[C@H](C)[C@H](C/C=C\C=C\[C@H](C)C[C@H](C2)O3)O5)OC4=O)O[C@@H](C)[C@H]1OC(=O)CCC
EC50 [1]: > 3000 nM
EC50 [5]: 790 nM

CCCC(=O)O[C@H]1[C@@H](OC)[C@H](O[C@@H]2C[C@@H]3C[C@H](OC(=O)CCC)[C@]4(O)C(=O)O[C@@H](C[C@H](O)[C@@H]5C[C@H](C)[C@H](C/C=C\C=C\[C@H](C)C[C@H](C2)O3)O5)[C@H]4O)O[C@@H](C)[C@H]1OC(=O)CCC
EC50 [1]: > 3000 nM
EC50 [5]: > 3000 nM

CCCCCC(=O)O[C@H]1C[C@H]2C[C@@H](O)C[C@@H](C[C@@H](C)/C=C/C=C\C[C@@H]3O[C@@H](C[C@@H]3C)[C@@H](O)C[C@@H]3OC(=O)[C@]1(O)[C@@H]3OC(=O)CCC)O2
EC50 [1]: 330 nM
EC50 [5]: 2600 nM

CCCCCCCC(=O)OC[C@@H]1C[C@H](O)[C@@H]2C[C@H](C)[C@H](C/C=C\C=C\[C@H](C)C[C@@H]3C[C@H](O[C@@H]4O[C@@H](C)[C@H](O)[C@@H](O)[C@H]4OC)C[C@H](C/C=C/C(=O)O1)O3)O2
EC50 [1]: 2.8 nM
EC50 [5]: 9.8 nM

CCCC(=O)O[C@H]1C[C@H]2C[C@@H](O)C[C@@H](C[C@@H](C)/C=C/C=C\C[C@@H]3O[C@@H](C[C@@H]3C)[C@@H](O)C[C@@H]3OC(=O)[C@]1(O)[C@@H]3O)O2
EC50 [1]: > 3000 nM
IC50 [11]: 3400 nM
inhibition [4]: inactive
EC50 [5]: > 3000 nM

CC[C@@H]1/C=C/C=C/C[C@H](C)[C@@H](O)[C@](C)(O)C(=O)[C@@H](C)[C@H](O)[C@@H](C)C(=O)[C@H](C)[C@@H](O)[C@H](C)/C=C/C(=O)O[C@H]2[C@@H](C)[C@@H](CC1)O[C@@]1(CC[C@@H](C)[C@@H](C[C@H](C)O)O1)[C@@H]2C
inhibition [4]: Active
inhibition [18]: Active
inhibition [6]: Active

OC[C@H]1OC(O)C[C@@H](O)[C@@H]1O (some centres undefined)
Activity [19]: inactive
Activity [20]: Active
Activity [21]: inactive
Activity [22]: 50%

COC[C@@H](C[C@H]1O[C@@](O)([C@H](O)[C@@H]2C[C@H](OC)[C@@H](O)CC/C=C(C)/C=C/[C@@H](O[C@@H]3O[C@@H](C)[C@H](OC)[C@@H](O)[C@@H]3O)[C@H](C)/C=C(C)/C=C(C)/C=C(\C)C(=O)O2)[C@H](C)[C@@H](O)[C@H]1C)O[C@H]1C[C@](C)(O)[C@@H](O[C@H]2C[C@@H](OC)[C@H](O)[C@@H](C)O2)[C@H](C)O1
inhibition [23]: Active
